This assay has as its target trypsin from porcine pancreas (Sus scrofa, UniProt P00761). Nature of the assay: trypsin inhibition assay. It is filed as biochemical. Put shortly:
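Porcine pancreatic trypsin. Test compound stock diluted twofold in 50 mM Tris buffer (20 mM CaCl2, pH 8.2). Trypsin and BAPNA added at final 40 and 160 µg/mL, incubated at 37 °C for 12 min, stopped with 30% acetic acid, A410 read. IC50 derived from % inhibition. Caffeic and tannic acids were reference inhibitors. Means ± standard errors; one-way ANOVA with Tukey's test, p < 0.05.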

As a reminder, the IC50 is the concentration at which inhibition is half-maximal. Higher therefore signals a need for much substance.

Chain of trypsin from porcine pancreas (P00761 9-231): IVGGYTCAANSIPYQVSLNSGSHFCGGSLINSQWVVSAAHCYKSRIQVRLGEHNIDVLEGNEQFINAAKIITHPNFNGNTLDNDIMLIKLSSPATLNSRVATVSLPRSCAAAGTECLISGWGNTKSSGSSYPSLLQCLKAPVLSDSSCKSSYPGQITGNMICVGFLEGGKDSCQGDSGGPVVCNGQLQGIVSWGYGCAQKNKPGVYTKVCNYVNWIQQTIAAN

Turning to `O=C(O)/C=C/c1ccc(O)c(O)c1` [caffeic acid], it took 40.6 mM to reach half-maximal inhibition (IC50).

Consider tannic acid, for which the IC50 trypsin inhibition came to 75.66 µg/mL.

The values above are taken from publication PMC6598221 (Saudi Pharmaceutical Journal : SPJ, 2019).
